# Test results reported in PubChem BioAssay AID623961 (The Scripps Research Institute Molecular Screening Center, 2012).
# Several values for one entry are separate records, joined by “and”; a condition that tells them apart may be missing. Identical values can stand only once. Activity calls are given as the source filed them.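 How the source made its calls: active means mean cell viability below 80%; inactive means the rest.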
# System: Huh-7.5 Rluc-replicon viability, CellTiter-Glo ATP, 72 h
# Experiment: cytotoxicity in HCV replicon hepatoma cells, late-stage follow-up, cytotoxicity control for HCV NS3 helicase inhibitor project, cell-based, luminescence (AID 623961)
# Conditions: at 10 µM; hits give low values
# Summary of the method: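 Assay system: Huh-7.5 cells with HCV RLuc replicon. Times: cell attachment 4-5 h, compound exposure 72 h at 37 °C, 5% CO2. Signal: ATP luminescence after 30 min lysis at 23 °C. Buffer or medium: growth medium, replaced before viability reagent. Compound: 10 µM single concentration, 0.5% DMSO.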
row,Structure (SMILES),viability
1,Cc1ccc2nc(-c3ccc4nc(-c5ccc(NC(=O)Nc6ccc(Cl)cc6)cc5)sc4c3)sc2c1S(=O)(=O)O,98% (inactive)
2,Cc1ccc2nc(-c3ccc4nc(-c5ccc(NC(=O)c6ccc(N)cc6)cc5)sc4c3)sc2c1S(=O)(=O)O,93% (inactive)
3,Cc1ccc2nc(-c3ccc4nc(-c5ccc(NC(=O)c6ccc(Cl)cc6)cc5)sc4c3)sc2c1S(=O)(=O)O,84% (inactive)
4,Cc1ccc2nc(-c3ccc4nc(-c5ccc(NC(=O)c6cc(C(F)(F)F)ccc6F)cc5)sc4c3)sc2c1S(=O)(=O)O,132% (inactive)
5,Cc1ccc2nc(-c3ccc(NC(=O)c4ccc(NC(=S)Nc5ccccc5)cc4)cc3)sc2c1S(=O)(=O)O,106% (inactive)
6,Cc1ccc2nc(-c3ccc4nc(-c5ccc(NC(=O)c6ccc(NC(=O)OCC7c8ccccc8-c8ccccc87)cc6)cc5)sc4c3)sc2c1S(=O)(=O)O,92% (inactive)
7,Cc1ccc2nc(-c3ccc4nc(-c5ccc(NC(=O)c6cccc(Cl)c6)cc5)sc4c3)sc2c1S(=O)(=O)O,112% (inactive)
8,Cc1ccc(NC(=O)Nc2ccc(-c3nc4ccc(-c5nc6ccc(C)c(S(=O)(=O)O)c6s5)cc4s3)cc2)cc1,93% (inactive)
9,Cc1ccc2nc(-c3ccc(NC(=O)c4ccc(N)cc4)cc3)sc2c1S(=O)(=O)O,103% (inactive)
10,Cc1ccc2nc(-c3ccc4nc(NC(=O)c5ccc6ncoc6c5)sc4c3)sc2c1,28%
11,Cc1ccc2nc(-c3ccc4nc(-c5ccc(NC(=O)c6cccc7ccccc67)cc5)sc4c3)sc2c1S(=O)(=O)O,103% (inactive)
12,Cc1ccc2nc(-c3ccc4nc(-c5ccc(NC(=O)Nc6ccc(F)cc6)cc5)sc4c3)sc2c1S(=O)(=O)O,93% (inactive)
13,Cc1cc2sc(-c3ccc(N)cc3)nc2cc1S(=O)(=O)O,88% (inactive)
14,Cc1ccc2nc(-c3ccc4nc(-c5ccc(NCc6ccccc6)cc5)sc4c3)sc2c1S(=O)(=O)O,109% (inactive)
15,Cc1ccc2nc(-c3ccc4nc(-c5ccc(NC(=S)Nc6ccccc6)cc5)sc4c3)sc2c1S(=O)(=O)O,98% (inactive)
16,Cc1ccc(C(=O)Nc2ccc(-c3nc4ccc(-c5nc6ccc(C)c(S(=O)(=O)O)c6s5)cc4s3)cc2)cc1,87% (inactive)
17,CC(=O)Nc1ccc(-c2nc3ccc(-c4nc5ccc(C)c(S(=O)(=O)O)c5s4)cc3s2)cc1,102% (inactive)
18,Cc1ccc2nc(-c3ccc4nc(-c5ccc(NC(=O)c6ccc7ncoc7c6)cc5)sc4c3)sc2c1S(=O)(=O)O,114% (inactive)
19,CCN(CC)c1ccc(-c2nc3ccc(C)c(S(=O)(=O)O)c3s2)cc1,99% (inactive)
20,CCN(CC)c1ccc(-c2nc3ccc(-c4nc5ccc(C)c(S(=O)(=O)O)c5s4)cc3s2)cc1,96% (inactive)
21,Cc1ccc2nc(-c3ccc4nc(-c5ccc(NS(=O)(=O)c6ccc(C(F)(F)F)cc6)cc5)sc4c3)sc2c1S(=O)(=O)O,101% (inactive)
22,Cc1ccc2nc(-c3ccc4nc(-c5ccc(N)cc5)sc4c3)sc2c1S(=O)(=O)O,85% (inactive) and 105% (inactive) and 95% (inactive)
23,Cc1ccc2nc(-c3ccc4nc(-c5ccc(NC(=O)c6ccc(C(F)(F)F)cc6)cc5)sc4c3)sc2c1S(=O)(=O)O,90% (inactive)
24,Cc1ccc2nc(-c3ccc4nc(-c5ccc(NC(=O)c6cccc(C(F)(F)F)c6)cc5)sc4c3)sc2c1S(=O)(=O)O,121% (inactive)
25,Cc1ccc2nc(-c3ccc4nc(-c5ccc6nc(-c7ccc(N)cc7)sc6c5)sc4c3)sc2c1S(=O)(=O)O (tested in a mixture with another compound),98% (inactive)

row,Structure (SMILES),viability
1,Cc1ccc2nc(-c3ccc4nc(-c5ccc(NC(=O)c6ccc(Cl)c(Cl)c6)cc5)sc4c3)sc2c1S(=O)(=O)O,114% (inactive)
2,Cc1ccc2nc(-c3ccc4nc(-c5ccc(NC(=O)c6ccccc6)cc5)sc4c3)sc2c1S(=O)(=O)O,88% (inactive)
3,O=C(Nc1ccc(-c2nc3ccccc3[nH]2)cc1)c1ccc2ncsc2c1,96% (inactive)
4,O=C(CCCCCCC(=O)Nc1ccc(-c2nc3ccccc3[nH]2)cc1)Nc1ccc(-c2nc3ccccc3[nH]2)cc1,31%
5,Cc1cc(C(O)(c2ccc(Nc3ccccc3)cc2)c2ccc(Nc3ccc(S(=O)(=O)O)cc3)cc2)ccc1N (centres undefined),73%
6,CCOc1ccc2c(NNC(=O)c3cnccn3)c3c(nc2c1)CCCC3,31%
7,Cc1ccc2nc(-c3ccc4nc(-c5ccc(NC(=O)c6ccccc6C(F)(F)F)cc5)sc4c3)sc2c1S(=O)(=O)O,112% (inactive)
8,Cc1ccc2nc(-c3ccc4nc(-c5ccc(NC(=O)Nc6ccccc6)cc5)sc4c3)sc2c1S(=O)(=O)O,108% (inactive)
9,Cc1ccc2nc(-c3ccc4nc(-c5ccc(NC(=O)c6ccc(F)cc6)cc5)sc4c3)sc2c1S(=O)(=O)O,94% (inactive)
10,CCOc1ccc2nc(NC(=O)c3ccc4ncsc4c3)sc2c1,3%
11,NS(=O)(=O)c1ccc2nc(NC(=O)c3ccc4ncsc4c3)sc2c1,94% (inactive)
12,Cc1ccc2nc(-c3ccc4nc(-c5ccc(NC(=O)c6ccncc6)cc5)sc4c3)sc2c1S(=O)(=O)O,117% (inactive)
13,CS(=O)(=O)c1ccc2nc(NC(=O)c3ccc4ncsc4c3)sc2c1,41%
14,CN1CCN(Cc2cc(CN3CCN(C)CC3)c(O)c(=O)c(CN3CCN(C)CC3)c2)CC1,69%
15,Cc1ccc2nc(-c3ccc(N)cc3)sc2c1S(=O)(=O)O,104% (inactive)
16,COc1ccc(C(=O)Nc2ccc(-c3nc4ccc(-c5nc6ccc(C)c(S(=O)(=O)O)c6s5)cc4s3)cc2)cc1,85% (inactive)
17,Cc1ccc2nc(-c3ccc4nc(-c5ccc(NC(=O)c6ccc7nc(-c8ccc(N)cc8)sc7c6)cc5)sc4c3)sc2c1S(=O)(=O)O,85% (inactive)
18,Cc1ccc2nc(-c3ccc4nc(-c5ccc(NC(=O)Nc6ccc(C(F)(F)F)cc6)cc5)sc4c3)sc2c1S(=O)(=O)O,99% (inactive)
19,Cc1ccc2nc(-c3ccc4nc(-c5ccc(NC(=O)c6ccc(CNC(=O)OCC7c8ccccc8-c8ccccc87)cc6)cc5)sc4c3)sc2c1S(=O)(=O)O,102% (inactive)
20,Cc1ccc2c(sc(-c3ccc4c(c3)sc(-c3ccc5c(c3)sc(-c3ccc(N(C)C)cc3)[n+]5C)[n+]4C)[n+]2C)c1S(=O)(=O)O (tested in a mixture with another compound),83% (inactive)
21,COc1ccc(NC(=O)Nc2ccc(-c3nc4ccc(-c5nc6ccc(C)c(S(=O)(=O)O)c6s5)cc4s3)cc2)cc1,99% (inactive)
22,Cc1ccc2nc(-c3ccc(NC(=O)c4ccc(NC(=O)c5ccc(N)cc5)cc4)cc3)sc2c1S(=O)(=O)O,112% (inactive)
23,Cc1ccc2nc(-c3ccc4nc(-c5ccc(NC(=O)c6ccc(C(C)(C)C)cc6)cc5)sc4c3)sc2c1S(=O)(=O)O,87% (inactive)
24,O=C(Nc1nc2ccc(Br)cc2s1)c1ccc2ncsc2c1,89% (inactive)
